# Source: PubChem BioAssay (Broad Institute)
# Only some compounds are listed: those with a hit (about 1.1% of all), similar ones and a draw of the others.
# miR-122 sensor: blocks miR-122 activity in Huh7 sensor cells. Huh7 miR-122 Renilla luciferase sensor, 48 h; neutral wells = 0, positive control = 100. activation (reporter increase), % at 12.5 µM. 0.3% of 340,000 active;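 active = mean replicate activation score at least 90 and every replicate individually at or above 90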;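 note: higher luciferase means less miR-122 activity so hits act as miR-122 inhibitors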
# PglD inh: PglD (C. jejuni) enzyme inhibition. purified PglD enzyme, DTNB colorimetric CoA detection. inhibition, % at 12.5 µM. 0.098% of 360,000 active. AID 602405; in the data active = inhibition above about 16%, passing the limit was not always enough
# CAL PDZ FP-1: inhibitors of human CAL PDZ peptide binding; inhibition, % at 20 µM; purified CAL PDZ, TMR-peptide fluorescence polarization, 1 h; 0.02% of 330,000 active;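 active = highest replicate inhibition of at least 40%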;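 note: plate controls were DMSO neutral control wells for no effect and unlabeled competitor peptide control wells for full effect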
#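 Test system: purified CerCALP PDZ construct; Compound dosing: one concentration, 20 µM compound; Also added: TMR-labelled reporter peptide T*-PRC34 bound in PDZ groove; Read-out: inhibition from polarization loss; Controls: unlabelled peptide and DMSO controls; Signal: FP readout, S and P plane fluorescence; Incubation: 1 h at RT.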
# Cneo AK release: causes C. neoformans cell lysis. adenylate kinase release luminescence, 4 h; normalised: neutral wells 0, clomiphene wells 100. lysis activity, % at 15 µM. 0.2% of 360,000 active. AID 651654;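 active = mean lysis activity across replicates of at least 80%, whatever share of replicates individually reach that level; inactive = mean lysis activity below 80%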
#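 Assay system: log-phase C. neoformans yeast / Quantity: yeast cell density of 5 × 10^6 cells/mL / Medium: fresh YPD growth medium / Compound: single dose / Timing: static 4 h at 37 °C with compound, 1 h detection / Measured by: adenylate kinase release luminescence / Read-out: lysis from increased AK signal / Benchmarks: Clomiphene as positive lysis control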
# CAL PDZ FP-2: blocks peptide binding to the human CAL PDZ domain; Q9HD26; purified CAL PDZ, TMR-peptide fluorescence polarization, 1 h; inhibition, % at 24.9 µM; 0.92% of 300,000 active;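 active = mean inhibition of at least 30% with at least half of replicates also reaching 30%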;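 note: 0% = DMSO neutral control and 100% = excess unlabeled competitor peptide PRC23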
# * marks the source's active call; other numbers are inactive results; / = not tested or not shown; ! = not confirmed by another sample; [ ] = another dose, or the depositor's remark.
SMILES,miR-122 sensor,PglD inh,CAL PDZ FP-1,Cneo AK release,CAL PDZ FP-2
C[C@H]1CN([C@@H](C)CO)C(=O)c2cccc(NS(=O)(=O)c3ccc(F)cc3)c2O[C@@H]1CN(C)S(=O)(=O)c1ccc(Cl)cc1,-3[16.7 µM],-2,/,1,/
C[C@@H]1CN([C@H](C)CO)C(=O)c2cccc(NC(=O)c3ccncc3)c2O[C@H]1CN(C)C(=O)Nc1ccccc1,20[16.7 µM],-1,/,104*,/
CCC(=O)Nc1ccc2c(c1)OC[C@@H](C)N(Cc1ccccn1)C[C@@H](C)[C@H](OC)CN(C)C2=O,/,18*,/,1,/
CCCNC(=O)N1C[C@@H](O)COC[C@@H]2O[C@H](CC(=O)NCCCN3CCOCC3)CC[C@H]21,2[16.7 µM],2,/,52,/
O=C1c2cccc3cccc(c23)C(=O)N1Cc1cccnc1,/,/,-1,/,-2
Cc1ccc(-c2nc(CS(=O)CC(=O)NC(C)CCc3ccccc3)c(C)o2)cc1 (stereo unspecified),/,4,-3,-1,0
O=C(NCC[C@H]1CC[C@H](NS(=O)(=O)Cc2ccccc2)[C@H](CO)O1)C1CCC1,6[16.7 µM],3,/,-21,/
C/C=C/c1ccc2c(c1)O[C@H](CN(C)Cc1cncnc1)[C@H](C)CN([C@H](C)CO)S2(=O)=O,/,-8,/,7,/
CC(=O)Nc1ccc(NC(=O)C(C)OC(=O)c2cc(S(=O)(=O)N3CCOCC3)ccc2Cl)cc1 (stereo unspecified),-11,6,-3,5,-5
CN(C)C(=O)C[C@H]1CC[C@@H]2[C@H](COC[C@H](O)CN2S(=O)(=O)c2ccccc2)O1,2[16.7 µM],0,/,2,/
COC(=O)CSc1nc(C)cc(C)c1C#N,/,/,-1,/,6
C[C@H](CO)N1C[C@H](C)[C@@H](CN(C)CC2CCCCC2)Oc2c(NC(=O)C3CC3)cccc2C1=O,114*![16.7 µM],3,0,0,-5
COc1ccc(NC(=O)c2noc(C(C)C)c2[N+](=O)[O-])cc1,-2,4,-3,84*,-3
O=C(NC1=C(Nc2ccc(F)cc2)C(=O)c2ccccc2C1=O)c1ccc(Cl)cc1,/,/,-2,/,70*
CCOC(=O)c1cc(-c2csc(N/N=C/c3ccccc3Cl)n2)on1,/,/,1,/,-1
O=C(NC1CCCC1)N1CCCCN2[C@H](CO)[C@@H](c3ccc(-c4cncnc4)cc3)[C@H]2C1,45[16.7 µM],3,/,106*,/
C[C@H](CO)N1C[C@H](C)[C@H](CN(C)C(=O)Nc2cccc3ccccc23)Oc2ccc(NC(=O)Nc3ccccc3)cc2C1=O,9[16.7 µM],-2,/,101*,/
O=C(CCl)N1c2ccccc2CCc2ccccc21,-7,0,-16,-2,46*
Cc1ccc(-c2nn(CCC#N)cc2C=C(C#N)C#N)cc1,2,1,-3,0,-1
CCOc1ccc(N2CC(C(=O)Nc3cccc(S(=O)(=O)N4CCCC4)c3)CC2=O)cc1 (stereo unspecified),4,/,-4,/,-6
FC(F)Oc1ccc(NC(=S)NCc2nc3ccccc3[nH]2)cc1,/,/,-2,/,41*
O=C(Nc1ccncc1)C1CCN(S(=O)(=O)c2cccs2)CC1,3,/,-2,/,-3
O=C1CCCCCC1C1(O)C(=O)Nc2ccc(Br)cc21 (stereo unspecified),2,1,-2,4,57*
Cc1nc2c3cc(Cl)ccc3n(CCN3CCOCC3)c2s1,/,/,0,/,47*
Cc1ccc(-c2nc(N)n(C(=O)Cc3ccccc3)n2)cc1,-2,0,-1,-1,-1
CCOc1cc(C)c(S(=O)(=O)Nc2ccc(F)cc2)cc1C,304*,3,-1,1,-6
Nc1nc(NCC2CCCO2)nc(Nc2cccc(F)c2)c1[N+](=O)[O-] (stereo unspecified),/,/,0,/,79*
Cc1noc(C)c1S(=O)(=O)Nc1ccc2c(c1)C(=O)N([C@@H](C)CO)C[C@@H](C)[C@H](CN(C)Cc1ccc(Cl)c(Cl)c1)O2,-3[16.7 µM],-2,/,1,/
